Screening data: PubChem BioAssay, Sanford-Burnham Center for Chemical Genomics
CendR NRP1 mod: modulators of CendR peptide binding to human neuropilin-1 | FAM-RPARPAR peptide binding to NRP-1, fluorescence polarization | inhibition, % at 25 µM | 0.85% of 360,000 active;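 active = inhibition or corrected inhibition above about 18%, plus a signal ratio from 0.5 to 1.5, limit read from the data, passing the limit was not always enough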
SENP7 block: inhibitors of human SENP7 protease | inhibition, % at 5 µM | 1.5% of 330,000 active | recombinant SENP7, Z-RLRGG-aminoluciferin luminescence, 40 min | Q9BQF6 | AID 434973;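 active = inhibition above about 50% at the single test dose, limit read from the data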
SENP8 block-1: blocks human SENP8 cleavage of Nedd8 substrate. Q96LD8. recombinant SENP8, Nedd8 substrate fluorescence. inhibition, % at 20 µM. 0.64% of 360,000 active; in the data active = inhibition mostly above about 40%, no sharp cut-off; inactive = mostly below about 27%
Target sequence (Q96LD8 whole entry, looked up): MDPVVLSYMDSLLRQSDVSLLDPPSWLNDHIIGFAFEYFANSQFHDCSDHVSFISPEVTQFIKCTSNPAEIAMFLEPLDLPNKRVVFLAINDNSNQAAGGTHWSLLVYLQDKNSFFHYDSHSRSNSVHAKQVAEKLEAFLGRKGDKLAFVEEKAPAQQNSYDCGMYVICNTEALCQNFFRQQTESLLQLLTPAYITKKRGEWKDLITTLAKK
SENP8 block-2: inhibitors of human SENP8 protease; AID 2540; 1.2% of 330,000 active; purified SENP8, Z-RLRGG-aminoluciferin cleavage, luminescence; inhibition, % at 10 µM; Q96LD8; in the data active = inhibition above about 50%
SENP6 inh: blocks the human protease SENP6 | Q9GZR1 | Recombinant SENP6 catalytic domain, aminoluciferin luminescence | inhibition, % at 10 µM | 1.8% of 330,000 active | AID 2599;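 active = inhibition above about 50% at the single tested dose, limit read from the data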
SENP1 FRET inh: SENP1 (human) catalytic domain inhibition; Q9P0U3; recombinant SENP1 catalytic domain, CyPet-SUMO1-YPet FRET cleavage; inhibition, % at 10 µM; 0.21% of 360,000 active;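 active = inhibition at least 30% at 10 µM, raw YFP signal under a set limit, fluorescence ratio 0.5 to 1.5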
Target sequence (Q9P0U3 419-644 limits assumed): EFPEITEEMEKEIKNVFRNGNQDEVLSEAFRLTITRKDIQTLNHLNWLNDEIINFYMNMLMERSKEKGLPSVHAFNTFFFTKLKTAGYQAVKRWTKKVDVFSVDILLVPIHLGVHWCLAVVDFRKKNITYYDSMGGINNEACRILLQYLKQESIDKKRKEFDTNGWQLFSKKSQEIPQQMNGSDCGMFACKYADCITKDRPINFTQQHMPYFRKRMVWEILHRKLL
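Assay system – human recombinant His6-tagged SENP1 catalytic domain enzyme · Input – SENP1 enzyme, 20 pM final · Buffer or medium – Tris pH 8 buffer plus EDTA, NaCl, BME, BSA, NP40, catalase · Schedule – 50 min reaction at room temperature · Technique – FRET read of cyan and yellow fluorescence · Control set – no-enzyme wells low, DMSO-plus-enzyme wells high control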
SENP8 conf: confirmation of human SENP8 protease inhibitors; shares compounds with SENP7 block; Recombinant SENP8, Z-RLRGG-aminoluciferin luminescence, 60 min; inhibition, % at 12.5 µM; 40% of 6,200 active;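 active = mean inhibition across replicates above about 50%, limit read from the data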
SENP6 confirm: human SENP6 inhibition, confirmed | shares compounds with SENP7 block | recombinant SENP6, Z-RLRGG-aminoluciferin luminescence | inhibition, % at 12.5 µM | 58% of 6,200 active
SENP7 conf: human SENP7 inhibition, confirmed. shares compounds with SENP7 block. recombinant SENP7, Z-RLRGG-aminoluciferin luminescence, 40 min. inhibition, % at 12.5 µM. 69% of 6,200 active. AID 488917
Casp3 SENP sel: caspase-3 inhibition (SENP selectivity assay) | shares compounds with SENP7 block | purified caspase-3, Z-DEVD-aminoluciferin luminescence, 60 min | inhibition, % at 12.5 µM | 60% of 6,200 active | AID 488918;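 active = mean inhibition above about 50%, limit read from the data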
Target sequence (P42574 28-227 limits assumed): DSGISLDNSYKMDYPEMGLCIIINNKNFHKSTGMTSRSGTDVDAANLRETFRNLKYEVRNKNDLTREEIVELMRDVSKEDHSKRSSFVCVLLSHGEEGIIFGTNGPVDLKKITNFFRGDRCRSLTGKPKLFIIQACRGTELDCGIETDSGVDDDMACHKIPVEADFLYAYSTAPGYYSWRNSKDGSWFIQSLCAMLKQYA
SENP luc ctr: luminescence interference (SENP counter-screen). shares compounds with SENP7 block. Pre-incubated SENP8/Z-RLRGG-aminoluciferin, luciferase luminescence interference. inhibition, % at 12.5 µM. 39% of 6,200 active. AID 488919;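 active = mean inhibition above about 50% when retested at one dose, limit read from the data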
Numbers stand for hits; n = inactive; x = no result shown. Only some compounds are listed: those with a hit (about 3.3% of all), similar ones and a draw of the others.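 The calls were made as follows, unless noted: active = mean inhibition above about 50% in the one-dose retest (limit read from the data); inactive = the rest.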

SMILES	CendR NRP1 mod	SENP7 block	SENP8 block-1	SENP8 block-2	SENP6 inh	SENP1 FRET inh	SENP8 conf	SENP6 confirm	SENP7 conf	Casp3 SENP sel	SENP luc ctr
Cc1ccc(-n2ncc3c(SCC(N)=O)ncnc32)cc1C	n	n	n	57.0	n	n	n	n	n	n	n
Cc1cccc(N2CCN(C(C(=O)NCc3ccccc3)c3ccc(F)cc3)CC2)c1C (configuration not stated)	n	x	n	x	x	n	x	x	x	x	x
CC(C)(C)c1ccc(C(=O)Nc2ccc(F)cc2)s1	n	73	n	80	84	n	58	73	95	65	n
Cc1nc(-c2ccc(NC(=O)c3ccccc3)cc2)cs1	n	97	n	94	97	n	87	97	101	96	83
Cc1[nH]c2ccccc2c1C(=O)c1cc(Cc2ccccc2)sc1N	n	x	n	x	x	n	x	x	x	x	x
Cc1cc(C(=O)Nc2nc3ccc(S(C)(=O)=O)cc3s2)c(C)o1	n	93.3	n	n	96.1	n	n	88.9	100.6	93.6	n
Cc1cc(C2=NNC(=NC3CC3)SC2)c(C)n1-c1c(C)n(C)n(-c2ccccc2)c1=O	n	n	n	n	n	n	x	x	x	x	x
O=C(Nc1ccccc1C(=O)O)c1ccc2ccccc2n1	n	n	n	n	54	n	65	60	83	81	n
Cc1ccnc(NC(=O)COc2ccc3c(c2)CCC3)c1	n	94	n	94	82	n	87	86	98	91	84
c1ccc(-c2cc(-c3ccccc3)ncn2)cc1	n	n	n	n	n	n	x	x	x	x	x
Cc1cccc(S(=O)(=O)NC(=O)C2(C)CCN2C(=O)Cc2ccccc2)c1 (configuration not stated)	n	x	n	x	x	n	x	x	x	x	x
Cc1cc(F)ccc1C(O)c1ncc(-c2ccccc2Cl)[nH]1 (configuration not stated)	n	x	n	x	x	n	x	x	x	x	x
Clc1ccc(-n2nnc(-c3cccnc3)n2)cc1Cl	n	51.5	n	n	61.6	n	n	n	n	50.9	n
Cc1cc(C(=O)COC(=O)C2=COCCO2)c(C)n1-c1ccccc1	n	84.6	n	83.0	85.4	n	82.9	82.9	95.9	87.6	78.1
CCCCCCCCN1C(=O)[C@H](CC(=O)N2CCCCC2)C[C@@]2(C(=O)OC)CCCCC=C12	n	x	n	x	x	n	x	x	x	x	x
CSc1nsc(/C=C/Nc2ccc(C(=O)O)cc2)c1C#N	n	n	n	n	58.4	n	n	68.1	88.6	56.9	n
COC1=CC(=O)OC(c2cccc(C#N)c2)C1 (configuration not stated)	n	x	n	x	x	n	x	x	x	x	x
COc1ccc(NC(=O)C2(C)CCCN(C(C)=O)C2)cc1F (configuration not stated)	n	x	n	x	x	n	x	x	x	x	x
COc1ccc(CCC(=O)Nc2sccc2C#N)cc1	x	87.0	x	80.4	85.6	x	84.1	84.8	97.5	89.3	59.2
CCC(=O)Nc1ccc(OCc2nc3ccccc3s2)cc1	n	74.9	n	75.5	n	n	n	80.5	96.1	75.0	n
O=C(CC1C(=O)NCCN1Cc1ccccc1)NC1CCCCC1 (configuration not stated)	n	x	n	x	x	n	x	x	x	x	x
CCn1c(C)cc2c(c1=O)C(c1ccncc1)C(C#N)=C(N)O2 (configuration not stated)	n	n	n	n	n	n	x	x	x	x	x
COc1ccc(C(=O)CC(=O)c2ccccc2)cc1	n	73.6	n	67.1	77.1	n	70.5	70.1	92.0	55.0	58.8
OC(c1ccc(OCc2ccccc2)cc1)c1nnc(-c2ccccc2)o1 (configuration not stated)	n	n	n	n	50	n	n	n	56	n	n
CC(c1ccccc1)C(OC(=O)c1cccc([N+](=O)[O-])c1C(=O)O)c1ccccc1 (configuration not stated)	n	x	n	x	x	n	x	x	x	x	x
SMILES	CendR NRP1 mod	SENP7 block	SENP8 block-1	SENP8 block-2	SENP6 inh	SENP1 FRET inh	SENP8 conf	SENP6 confirm	SENP7 conf	Casp3 SENP sel	SENP luc ctr
CC(C)C[C@@H]1COc2cc(N3CCSCC3)ccc2S(=O)(=O)N1	n	x	n	x	x	n	x	x	x	x	x
CCOC(=O)[C@]12CCCC=C1N(Cc1ccc3c(c1)OCO3)C(=O)[C@H](CC(=O)NCc1cccc(C(F)(F)F)c1)C2	n	x	n	x	x	n	x	x	x	x	x
Cc1ccc2c(c1C)C(=O)C(=O)N2	n	x	n	x	x	n	x	x	x	x	x
Fc1ccc(OCc2nc3ccccc3s2)cc1	n	93.7	n	90.3	97.2	n	82.4	92.4	101.7	90.3	78.9
CCOc1ccc(NC(=O)Nc2ccccc2C(N)=O)cc1	n	100	n	91	98	n	95	97	102	98	n
O=C(Nc1ccccc1)Nc1ccc(F)cc1F	n	70	n	n	67	n	59	56	82	67	n
Cc1cccc(/C=C/C(=O)c2ccc(NC3=NCCCS3)cc2)c1	n	88	n	71	93	n	81	68	n	n	90
CC1=CN2C(c3cccc([N+](=O)[O-])c3)=NON(c3ccc(C)cn3)C2C=C1 (configuration not stated)	n	x	n	x	x	n	x	x	x	x	x
Cc1csc(NC(=O)c2cc(C)oc2C)n1	n	58.9	n	n	68.7	n	63.8	62.8	88.9	84.1	64.8
Cc1ccc(-c2cnn(-c3cccc([N+](=O)[O-])c3)c2N)cc1	n	53	n	n	52	n	n	n	71	n	n
O=c1oc2ccccc2cc1-c1nc2ccccc2o1	n	85	n	72	90	n	54	86	98	94	n
CCNC(=O)c1cc2c(c(-c3cccc(-c4ccccc4F)c3)n1)[C@@H](CCO)N(C(=O)CC)C2	n	x	n	x	x	n	x	x	x	x	x
CC1=C(C(=O)N2CCOCC2)CC(CC(=O)NCCN2CCOCC2)C(=O)N1Cc1ccccc1 (configuration not stated)	n	x	n	x	x	n	x	x	x	x	x
CN1CCCC(C)(C(=O)Nc2ccc3scnc3c2)C1 (configuration not stated)	n	x	n	x	x	n	x	x	x	x	x
Cc1cc(N2Cc3ccccc3C2)ccc1C=O	n	n	n	n	57	n	n	73	93	80	n
Cc1nnc(NC(=O)CSc2cn(CCNC(=O)c3ccccc3)c3ccccc23)s1	n	n	n	n	n	n	x	x	x	x	x
O=[N+]([O-])c1cccc(-c2nnc(-c3ccc4c(c3)OCO4)o2)c1	n	65	n	n	n	n	n	n	n	n	n
CCN1CCC(N2CCN(c3ccc(Cl)cc3)CC2)CC1	x	n	x	n	78	x	n	n	n	n	n
Cc1ccccc1N=C1N=C(N)c2ccccc21	n	n	n	n	n	n	x	x	x	x	x
